A short description of assay [1]: inhibitors of TNFa-induced NFkB p65 translocation, primary screen, imaging, HUVEC, MLSMR starter and 10KST1 sets (AID 438;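 active = inhibition above 20% together with a positive visual image hit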;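 note: compound added about 3h40 before a 20 min TNFalpha stimulation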;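 for inhibition: signal is the nuclear over cytoplasmic p65 intensity ratio per well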). The settings on record: HUVEC TNFa-induced p65 nuclear translocation; cell count: measured here: nuclei count (cytotoxicity indicator), at 2.08 µM; inhibition: at 2 µM, stronger effect = higher value, 0% TNFa-plus-vehicle, 100% no-TNFa wells.
Assay [2] in a line: endothelial E-selectin expression blockers – imaging, HUVEC, immunofluorescence, MLSMR starter and 10KST1 sets, primary screen (AID 487;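 active = visually confirmed hit in the image check and inhibition above 20%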;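 for inhibition: signal is fraction of cell area covered by stained E-selectin grains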;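 for nuclei count: 100% = median nuclei count of all wells on the same plate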). The settings on record: HUVEC TNFalpha-induced E-selectin immunofluorescence imaging, at 2 µM; inhibition: stronger effect = higher value; nuclei count: measured here: cell number, toxicity.
Assay [3] is described as follows: Primary imaging screen for DUSP6 inhibitors that restore phospho-Erk in transfected HeLa cells, chemical complementation (AID 609;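 active = compounds giving at least 50% inhibition in the cell-based MKP-3 phosphatase rescue imaging test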;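 for inhibition: phospho-Erk level distribution per well compared with pooled transfected vehicle control wells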). The note with it: HeLa MKP-3 transfected, phospho-Erk imaging KS statistic, at 10 µM, cells stimulated with TPA for 15 min.
Assay [4] has as its target Dual specificity protein phosphatase 6 (Homo sapiens) (UniProt Q16828). The assay is described as above. The settings on record: HeLa MKP-3 transfected, phospho-Erk imaging KS statistic; at 10 µM; stronger effect = higher value; cells stimulated with TPA for 15 min.
Assay [5] deals with Voltage-gated potassium channel subunit beta-2 (Rattus norvegicus) (UniProt P62483). As to the kind of experiment: inhibitors of rat Kvbeta2 reductase activity – biochemical, NADPH fluorescence, primary screen (AID 622).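 Note: slope of raw intensity against log time taken from 70 to 1610 s.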 The note with it: recombinant KvBeta, 4-cyanobenzaldehyde reduction, at 10 µM, stronger effect = higher value.
Assay [6] has the same target. The assay is described as follows: enhancers of rat Kvbeta2 NADPH turnover – biochemical, NADPH fluorescence, primary screen (AID 623;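 active = NADPH fluorescence slope more negative than the mean of all samples by about 3 SD, 99.7% confidence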;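 note: fluorescence intensity change per second fitted from 20 to 320 s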). The note with it: Recombinant KvBeta, NADPH fluorescence decrease slope, 10 min; at 10 µM; stronger effect = lower value.
Assay [7] addresses Muscarinic acetylcholine receptor M4 (Homo sapiens) (UniProt P08173). As to the kind of experiment: M4-linked GIRK flux change, two-sided – cell-based, HEK293 M4/GIRK, thallium flux, BTC-AM, M4 allosteric agonist project, primary screen (AID 625;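 active = fluorescence slope after compound addition differing from the mean of all tested samples at 99.7% confidence, mostly higher but some lower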;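 note: thallium influx through GIRK channels coupled to M4 in HEK293 cells with BTC-AM dye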). The note with it: at 10 µM, actives lie on both sides. Put shortly: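 Material: M4/GIRK1/GIRK2 stable HEK293 cell line. Medium: pH 7.3 thallium assay buffer. Dosing: single compound concentration, 10 µM final. Schedule: 1 h dye loading, 2 min kinetic read. Measured by: kinetic fluorescence with BTC-AM dye. Read-out: post-addition slope, 15–24 s, of baseline-normalized fluorescence. Benchmarks: carbachol and DMSO controls.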

Assay [8] can be described thus: inhibitors of larval lipid processing in zebrafish, primary screen, whole organism, PED6 fluorescence, gall bladder and intestine (AID 686;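 active = a full or partial loss of lipid-probe fluorescence in the fish gall bladder, intestine or both, judged by eye; inactive = no fluorescence loss, or compound toxic to the fish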;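 note: larvae 5 to 7 days old with five fish per well; signal comes from phospholipase A2 cleavage of quenched PED6 carried via bile; overnight exposure to compound and PED6 before scoring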). The settings on record: Zebrafish larvae PED6 lipid processing, fluorescence scoring; screened at 20 µM (by protocol). Put shortly:
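System: live zebrafish larvae aged 5-7 days, whole organism; measure: graded gall bladder and intestinal fluorescence inhibition per well; incubation: overnight exposure; reagent: ingested quenched lipid PED6 at 100 nM; signal: By-eye fluorescence microscopy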

Assay [9] is described as follows: loss of swimming-algae plug formation – whole organism, Chlamydomonas reinhardtii, WT vs cilia-less mutant, absorbance, 96-well, primary screen (AID 463189;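 active = inhibition at or above 50% relative to wild type and mutant plate controls; inactive = inhibition below 50%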;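 note: 0% = wild type cc124 cells in DMSO and 100% = ciliumless bld1 mutant cells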). The note with it: Chlamydomonas reinhardtii gravitaxis, OD600 absorbance, 2 days; at 10 µM; stronger effect = higher value.
The mark [10] stands for this setting: measured here: cell density z-score.
The mark [11] stands for this setting: measured here: nuclear c-Myc green intensity z-score.
[12] abbreviates: measured here: nuclear pErk red intensity z-score, stronger effect = higher value.

Activity calls are given as the source filed them.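 Rule for the calls, unless noted: active = fluorescence slope higher than the sample average by over 3 SD (cut at about -0.22 in these data, passing the limit was not always enough); inactive = the rest.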

For orientation: inhibition means the relative decrease from the control value, in per cent.

Chain of Dual specificity protein phosphatase 6 (Homo sapiens) (Q16828 whole entry, looked up): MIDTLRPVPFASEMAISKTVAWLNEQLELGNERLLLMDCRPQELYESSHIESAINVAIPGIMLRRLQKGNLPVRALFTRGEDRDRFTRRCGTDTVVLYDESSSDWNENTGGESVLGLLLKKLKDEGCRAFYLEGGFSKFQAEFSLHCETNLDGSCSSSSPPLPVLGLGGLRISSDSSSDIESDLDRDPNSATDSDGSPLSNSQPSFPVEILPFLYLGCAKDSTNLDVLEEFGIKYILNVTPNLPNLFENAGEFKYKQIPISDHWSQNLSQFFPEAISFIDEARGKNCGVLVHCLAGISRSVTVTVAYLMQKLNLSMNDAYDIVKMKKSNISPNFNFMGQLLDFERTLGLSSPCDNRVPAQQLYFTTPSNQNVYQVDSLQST
Chain of Muscarinic acetylcholine receptor M4 (Homo sapiens) (P08173 whole entry, looked up): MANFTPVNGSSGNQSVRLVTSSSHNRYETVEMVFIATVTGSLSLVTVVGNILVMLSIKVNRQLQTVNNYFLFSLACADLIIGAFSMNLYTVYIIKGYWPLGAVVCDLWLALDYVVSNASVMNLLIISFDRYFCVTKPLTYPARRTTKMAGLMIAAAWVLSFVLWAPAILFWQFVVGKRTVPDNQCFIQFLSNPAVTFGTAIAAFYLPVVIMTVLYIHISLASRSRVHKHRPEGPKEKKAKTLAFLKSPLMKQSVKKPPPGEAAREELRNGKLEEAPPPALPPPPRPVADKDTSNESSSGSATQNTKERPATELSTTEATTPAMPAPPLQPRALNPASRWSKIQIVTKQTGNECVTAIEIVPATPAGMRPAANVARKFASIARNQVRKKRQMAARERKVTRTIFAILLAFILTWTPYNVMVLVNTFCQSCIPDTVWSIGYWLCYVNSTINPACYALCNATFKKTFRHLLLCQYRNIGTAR
Chain of Voltage-gated potassium channel subunit beta-2 (Rattus norvegicus) (P62483 whole entry, looked up): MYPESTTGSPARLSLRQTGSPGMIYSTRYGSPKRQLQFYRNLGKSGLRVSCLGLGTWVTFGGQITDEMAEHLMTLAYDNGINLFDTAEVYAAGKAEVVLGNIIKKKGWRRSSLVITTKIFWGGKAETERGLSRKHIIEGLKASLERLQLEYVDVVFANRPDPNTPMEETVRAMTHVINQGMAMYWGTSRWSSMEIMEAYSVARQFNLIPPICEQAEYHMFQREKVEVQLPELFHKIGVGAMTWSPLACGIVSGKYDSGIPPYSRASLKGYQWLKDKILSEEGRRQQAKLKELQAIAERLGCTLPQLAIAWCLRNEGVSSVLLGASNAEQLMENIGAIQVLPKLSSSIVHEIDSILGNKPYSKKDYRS

Turning to `CCc1c(C)c2cc(Cl)c(O)c(CN3CCCCC3)c2oc1=O`, the cell count in assay [1] was determined as 634. Further, the inhibition is -3.5% (inactive) in assay [1], 6.3% (inactive) in assay [2], -10.6% (inactive) in assay [4] and -1.88% (inactive) in assay [9]. This molecule gave a nuclei count in [2] of 174%. The z-score in [3] (setting [10]) is 0.309; in [3] (setting [11]), 0.0643; in assay [3] (setting [12]), -0.532. Further, the fluorescence slope was -0.0112 (inactive) in assay [5] and 0.00604 (inactive) in assay [7]. For the same molecule, the NADPH fluorescence slope in assay [6] was -2.8e-08 (inactive). The molecule was classed as inactive in assay [8].
On to `CSc1nc2sc3c(c2c2nnnn12)CCC3`, for which, in assay [1], the cell count was 594. The inhibition in assay [1] was -5.2% (inactive); in assay [2] it was -73% (inactive); in assay [4], 1.63% (inactive); in assay [9], 17.9% (inactive). In [2], this molecule gave a nuclei count of 143%. In addition, the results for the z-score in assay [3] (setting [10]), in [3] (setting [11]) and in [3] (setting [12]) were -0.0727, 0.543 and 0.37, respectively. Further, the fluorescence slope in assay [5] was -0.441 (inactive); in assay [7], 0.00506 (inactive). Besides, in assay [6], the NADPH fluorescence slope was -0.000113 (inactive). In assay [8], the result was inactive.
Turning to `CCOc1ccccc1C(=O)NCCCCCC(=O)O`, the cell count in assay [1] was found to be 421. For the same molecule, the inhibition in [1] was -9.4% (inactive); in [2], -419% (inactive); in assay [4] it was 1.42% (inactive); in assay [9] it was 0.493% (inactive). The molecule further displayed a nuclei count in [2] of 193%. Also, the z-score in assay [3] (setting [10]) was 0.279; in assay [3] (setting [11]), -0.756; in assay [3] (setting [12]), 0.2. Besides, the fluorescence slope in assay [5] was -0.472 (inactive); in assay [7], 0.00537 (inactive). Moreover, the NADPH fluorescence slope in assay [6] is -9.6e-05 (inactive). Moreover, in [8], the outcome was inactive.
Turning to `C=CCN1C(=O)CC(C(=O)NC)SC1=Nc1ccc(C(=O)OCC)cc1` (stereo unspecified), the cell count in assay [1] turned out to be 634. Moreover, the inhibition in [1] was 12.2% (inactive); in assay [2], -19.2% (inactive); in assay [4], -2.09% (inactive); in assay [9], 6.38% (inactive). This molecule also registered a nuclei count in [2] of 105%. The z-score was -0.632 in [3] (setting [10]), 0.636 in [3] (setting [11]) and -0.397 in assay [3] (setting [12]). Besides, the fluorescence slope in assay [5] is -0.407 (inactive); in assay [7] it was 0.00387 (inactive). Besides, the NADPH fluorescence slope in assay [6] was -5.9e-05 (inactive). Moreover, the molecule was classed as inactive in assay [8].
`CC(=O)/C(C#N)=C1\NC(=O)C(Cc2ccccc2Cl)S1` (stereo unspecified): the cell count in [1] stood at 605. In addition, the inhibition in [1] is -10.1% (inactive); in assay [2] it was 31.2% (inactive); in assay [4] it was 7.42% (inactive); in assay [9] it was 4.47% (inactive). The molecule also had a nuclei count in [2] of 179%. For the same molecule, the z-score in [3] (setting [10]) is 1.48; in assay [3] (setting [11]), -0.162; in [3] (setting [12]), -0.594. For the same molecule, the values for the fluorescence slope in assay [5] and in assay [7] were -0.416 (inactive) and 0.00568 (inactive), respectively. Also, in assay [6], the NADPH fluorescence slope was -7e-05 (inactive). For the same molecule, the outcome in [8] was inactive.
For `COC(=O)c1ccc(CN(C(C)=O)c2ccccc2)o1`, the cell count in assay [1] turned out to be 547. Further, the inhibition in [1] was 0.8% (inactive); in assay [2], -113% (inactive); in assay [4], 15.4% (inactive); in assay [9], 34.2% (inactive). The same molecule displayed a nuclei count in assay [2] of 141%. The z-score in assay [3] (setting [10]) is 0.183; in assay [3] (setting [11]), -0.22; in assay [3] (setting [12]) it was -0.676. The fluorescence slope in assay [5] is -0.471 (inactive); in [7], 0.00509 (inactive). Moreover, the NADPH fluorescence slope in [6] is -9.4e-05 (inactive). In assay [8], the molecule was called inactive.
On to `O=C(C(c1ccccc1)N1CCOCC1)N1CCOCC1` (stereo unspecified), for which the cell count in [1] was determined as 733. For the same molecule, the inhibition is -13.6% (inactive) in assay [1], -25.3% (inactive) in assay [2], -9.53% (inactive) in assay [4] and -3.52% (inactive) in assay [9]. The molecule further showed a nuclei count in assay [2] of 159%. The z-score in [3] (setting [10]) is -0.0327; in [3] (setting [11]) it was 1.84; in assay [3] (setting [12]), -0.87. The fluorescence slope in [5] was -0.431 (inactive); in [7], 0.00553 (inactive). In [6], the NADPH fluorescence slope was -2.2e-05 (inactive). For the same molecule, the molecule was called inactive in [8].

The values above are taken from PubChem BioAssay.
